High-throughput results (PubChem BioAssay)
SIRT5 inh – SIRT5 desuccinylase inhibitors, primary screen, biochemical, fluorescence imaging, single point, set 5; 330,000 compounds, 1.1% hits; NAD-dependent protein deacylase sirtuin-5, mitochondrial (Homo sapiens), Q9NXA8; inhibition, % at 15 µM; Purified SirT5, succinyl-peptide AMC, trypsin-coupled fluorescence; in the data active = inhibition above about 15%
E-selectin induc – E-selectin induction in HUVECs, primary screen, imaging, HUVEC, immunofluorescence imaging, single point; P16581; normalized: neutral wells 0, TNF-alpha wells 100; activation, % at 7.58 µM; 260,000 compounds, 0.37% hits;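 active = mean E-selectin-positive cell signal at least 10% of the positive control, reached in at least 60% of replicates, without over 20% cell loss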
Target sequence (P16581 whole entry, looked up): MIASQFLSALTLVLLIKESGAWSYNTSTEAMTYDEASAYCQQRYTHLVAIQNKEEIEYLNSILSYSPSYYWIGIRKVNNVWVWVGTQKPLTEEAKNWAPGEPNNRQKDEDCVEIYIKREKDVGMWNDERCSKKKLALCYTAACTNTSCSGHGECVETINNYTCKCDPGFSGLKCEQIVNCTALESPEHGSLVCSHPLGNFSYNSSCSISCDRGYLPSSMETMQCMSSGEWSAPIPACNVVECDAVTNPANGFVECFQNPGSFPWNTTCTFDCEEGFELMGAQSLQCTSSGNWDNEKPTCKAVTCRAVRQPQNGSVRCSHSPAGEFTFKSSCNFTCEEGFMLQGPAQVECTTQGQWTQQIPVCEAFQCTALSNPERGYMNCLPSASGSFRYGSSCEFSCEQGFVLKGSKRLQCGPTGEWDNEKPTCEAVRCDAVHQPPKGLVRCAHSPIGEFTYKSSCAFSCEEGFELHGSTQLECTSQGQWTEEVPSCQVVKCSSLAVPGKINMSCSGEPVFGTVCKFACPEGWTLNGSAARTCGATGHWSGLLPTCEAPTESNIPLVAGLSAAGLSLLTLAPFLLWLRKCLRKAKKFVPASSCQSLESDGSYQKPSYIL
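Test system – human umbilical vein endothelial cells (HUVEC), E-selectin induction · Input – 3,000 HUVEC seeded per well · Buffer or medium – EGM-2, gelatin · Compound dosing – single-point compound dose · Detection – immunofluorescence imaging · Measure – percent E-selectin-positive cells · Controls – TNF-alpha high, DMSO low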
DENV2 CPE – inhibitors of DENV2 cytopathic effect, primary screen, cell-based, plate reader, single concentration; DENV2-infected cells, cytopathic effect rescue; CPE inhibition, % at 9.99 µM; 350,000 compounds, 1.7% hits; AID 651640, 2012; in the data active = CPE inhibition above about 20%, passing the limit was not always enough; tested in BHK-21 cells
Hits are given with their value. Compounds with a hit are over-represented: about 2.9% of the library has one in this group of screens.

Results for COc1c(OC2OC(C(=O)O)C(O)C(O)C2O)cc(O)c2c(=O)cc(-c3ccccc3)oc12 (configuration not stated) ?
E-selectin induc: inactive; DENV2 CPE: 25.4

Results for O=S(=O)(c1ccccc1)N1CCCCN2[C@H](CO)[C@H](c3ccc(C#CC4CCCC4)cc3)[C@@H]2C1 ?
SIRT5 inh: inactive; E-selectin induc: inactive; DENV2 CPE: inactive

Results for Cc1cc(C(=O)NNC(=O)Nc2ccc(Cl)cc2)no1 ?
SIRT5 inh: inactive; E-selectin induc: inactive; DENV2 CPE: inactive

Results for CCOc1ccc(C(=O)NCC(c2ccco2)N2CCOCC2)cc1 (configuration not stated) ?
SIRT5 inh: inactive; DENV2 CPE: 26

What do the screens show for `CCC(=O)N1C[C@H](C)[C@H](OC)CN(C)C(=O)c2cc(NC(=O)c3cnccn3)ccc2OC[C@@H]1C`?
E-selectin induc: inactive

Results for C[C@H]1CN([C@@H](C)CO)S(=O)(=O)c2ccc(-c3ccncc3)cc2O[C@@H]1CN(C)C(=O)c1ccc2c(c1)OCO2 ?
SIRT5 inh: inactive; E-selectin induc: inactive; DENV2 CPE: 26

Results for Cc1ccc(NC(=S)N2CCC(NC(=O)c3ccc(C)cc3)CC2)cc1 ?
SIRT5 inh: inactive; DENV2 CPE: inactive

Results for CCN1CCN(c2ncnc3c2cnn3-c2ccc(Cl)cc2)CC1 ?
SIRT5 inh: inactive; E-selectin induc: inactive; DENV2 CPE: 50.5

What do the screens show for `C[C@H](CO)N1C[C@H](C)[C@@H](CN(C)Cc2ccc(C(F)(F)F)cc2)Oc2ccc(N(C)C)cc2CC1=O`?
SIRT5 inh: 17; E-selectin induc: inconclusive; DENV2 CPE: inactive

What do the screens show for `O=C(O)C[C@@H]1CC[C@H]2[C@@H](COC[C@@H](O)CN2S(=O)(=O)c2ccc(F)cc2)O1`?
SIRT5 inh: inactive; E-selectin induc: inactive; DENV2 CPE: inactive

Results for CN1[C@@H]2c3ccc(-c4ccncc4)c(=O)n3C[C@H]1[C@H](CO)[C@H]2C(=O)N1CCC(Cc2ccccc2)CC1 ?
SIRT5 inh: inactive; E-selectin induc: inactive; DENV2 CPE: 24.6

Results for Cc1ccc(C[n+]2cc(-c3ccc(Cl)cc3)n3c2CCC3)cc1 ?
SIRT5 inh: inactive; E-selectin induc: inactive; DENV2 CPE: inactive

How did Cc1ccc([C@H]2N[C@]3(CCCN(Cc4ccc(C(F)(F)F)cc4)C3=O)[C@H]3C(=O)N(Cc4ccccc4)C(=O)[C@@H]23)cc1 do in these assays?
SIRT5 inh: inactive; DENV2 CPE: inactive

Results for COCC(=O)Nc1ccc2c(c1)C(=O)N(C)C[C@H](OC)[C@@H](C)CN(C(=O)c1ccccn1)[C@@H](C)CO2 ?
SIRT5 inh: inactive; E-selectin induc: inactive; DENV2 CPE: inactive

What do the screens show for `O=C(CNS(=O)(=O)c1c(Cl)cccc1Cl)OCc1csc(-c2ccccc2)n1`?
SIRT5 inh: inactive; DENV2 CPE: inactive

What do the screens show for `O=C(NCC1CCCN1S(=O)(=O)c1cccs1)C(=O)Nc1ccc(F)cc1` (configuration not stated)?
SIRT5 inh: inactive; E-selectin induc: inactive; DENV2 CPE: inactive

How did c1ccc(COc2ncnc3c2ncn3CCCN2CCN(c3ccccn3)CC2)cc1 do in these assays?
SIRT5 inh: inactive; E-selectin induc: inactive; DENV2 CPE: inactive

How did COCCN(C[C@@H]1[C@@H](c2ccccc2)[C@@H](CO)N1C(C)=O)C(=O)c1cccnc1 do in these assays?
SIRT5 inh: inactive; E-selectin induc: inactive; DENV2 CPE: inactive

What do the screens show for `NNC(=O)/C(=C\c1ccco1)NC(=O)c1ccco1`?
SIRT5 inh: inactive; DENV2 CPE: inactive

Results for C[C@H]1CN([C@@H](C)CO)C(=O)c2cccc(NC(=O)NC3CCCCC3)c2O[C@@H]1CN(C)CC1CCCCC1 ?
SIRT5 inh: inactive; E-selectin induc: inactive; DENV2 CPE: 30

Results for C/C(N)=C(/C#N)C(=O)CSc1ccccc1F ?
SIRT5 inh: inactive; DENV2 CPE: inactive

Results for CC1CCCC(C)N1C(=O)COC(=O)c1ccc(Br)c(S(=O)(=O)N2CCOCC2)c1 (configuration not stated) ?
SIRT5 inh: inactive; E-selectin induc: inactive; DENV2 CPE: inactive

How did O=C(COC(=O)C1CC1)Nc1ccc(Cl)cc1Cl do in these assays?
SIRT5 inh: inactive; E-selectin induc: inactive; DENV2 CPE: inactive

Results for N#C[C@@H]1[C@H](c2ccc(C#CC3CCCC3)cc2)[C@@H](CO)N1C(=O)Cc1ccccn1 ?
SIRT5 inh: inactive; E-selectin induc: inactive; DENV2 CPE: inactive

How did CN1CCCCC(NC(=O)c2ccccn2)C1=O (configuration not stated) do in these assays?
E-selectin induc: inactive; DENV2 CPE: inconclusive

What do the screens show for `CCc1ccccc1N(C)S(=O)(=O)c1ccc2[nH]cc(C(=O)N3CCc4ccccc43)c(=O)c2c1`?
SIRT5 inh: inactive; E-selectin induc: inactive

Results for COc1ccc(C(=O)N(C)Cc2ccccc2)cc1Br ?
SIRT5 inh: 18; E-selectin induc: inactive; DENV2 CPE: inactive
